# Source: PubChem (The Scripps Research Institute Molecular Screening Center)
# An excerpt weighted towards active compounds, which were near 2% of everything screened.
# UHRF1 binding: blocks human UHRF1 binding to methylated DNA; 0.75% of 370,000 active; inhibition, % at 4.4 µM; Q96T88; UHRF1 binding to methylated oligo, TR-FRET; in the data active = inhibition above about 21%;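 note: UHRF1 SRA domain binding a hemimethylated CpG hairpin DNA probe; 0% = median of test compound wells and 100% = reference inhibitor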
# MBD2 inh: blocks human MBD2 binding to methylated DNA. inhibition, % at 4.4 µM. AID 686964. Q9UBB5. TR-FRET, MBD2 binding to methylated oligonucleotide. 0.31% of 370,000 active; in the data active = inhibition above about 13%
# ASAP1 inh: blocks human ASAP1-stimulated Arf1 GTP hydrolysis. inhibition, % at 16.5 µM. Q9ULH1. 0.19% of 360,000 active. GDP FP detection. AID 624377; in the data active = inhibition above about 25%;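 note: 0% = vehicle with enzyme and substrate and 100% = no enzyme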
# Target sequence (Q9ULH1 325-724 limits assumed): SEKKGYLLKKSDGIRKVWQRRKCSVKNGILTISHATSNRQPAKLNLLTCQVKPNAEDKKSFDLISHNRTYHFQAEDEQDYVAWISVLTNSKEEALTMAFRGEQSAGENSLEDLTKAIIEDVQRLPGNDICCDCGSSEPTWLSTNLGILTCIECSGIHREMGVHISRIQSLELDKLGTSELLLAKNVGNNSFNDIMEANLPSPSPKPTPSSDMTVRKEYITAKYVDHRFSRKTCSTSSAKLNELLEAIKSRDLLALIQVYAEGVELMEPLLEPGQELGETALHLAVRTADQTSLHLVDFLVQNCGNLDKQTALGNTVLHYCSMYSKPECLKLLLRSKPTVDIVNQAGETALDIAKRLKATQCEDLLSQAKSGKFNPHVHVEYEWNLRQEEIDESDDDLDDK
# TDP2 inh: blocks human TDP2 phosphodiesterase activity; recombinant TDP2, T5PNP hydrolysis, p-nitrophenol absorbance 415 nm; inhibition, % at 12.8 µM; 0.34% of 370,000 active; AID 720702;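 active = inhibition above the mean of all tested compounds plus 3 SD, set per campaign, cut at about 25% in these data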;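 note: 0% = DMSO with enzyme and 100% = buffer with substrate but no TDP2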
#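 Assay system: Recombinant human TDP2 | Quantity: 120 nM TDP2 per well | Incubation: 2 h at 37 °C | Signal: Epi absorbance | Evaluation: Percent inhibition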
# LEDGF integ inh: blocks HIV-1 LEDGF/p75-dependent DNA integration. TR-FRET IN-LEDGF/p75 DNA integration, Eu/Cy5. inhibition, % at 3.7 µM. 0.64% of 370,000 active;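 active = inhibition above the screen-wide mean plus 3 SD, cut at about 13% in these data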;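 note: signal is the Cy5 over europium emission ratio at 671 and 618 nm; 0% = plate median of compound wells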
# ARFGAP1 inh: inhibitors of rat ARFGAP1; inhibition, % at 16.5 µM; 0.26% of 360,000 active; Q62848; Arfgap1-stimulated ARF1 GTP hydrolysis, GDP FP detection;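 active = inhibition above a per-plate limit, mean inhibition of low control wells plus 3 SD, cut at about 25% in these data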;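 note: 0% = DMSO wells with enzyme and 100% = wells lacking Arfgap1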
# Target sequence (Q62848 1-136 limits assumed): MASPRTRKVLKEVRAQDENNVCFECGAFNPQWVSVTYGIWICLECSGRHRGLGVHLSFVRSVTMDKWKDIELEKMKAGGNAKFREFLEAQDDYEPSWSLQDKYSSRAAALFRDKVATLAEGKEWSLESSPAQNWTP
#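 Repeats: one replicate per compound; assay system: rat Arfgap1 catalytic domain, aa 1-136; times: enzyme reaction 120 min at 25 °C after 20 min preincubation; detection: FP of antibody-bound GDP Alexa 633 tracer, ex 620/em 688 nm; benchmarks: high control wells lacking Arfgap1, low control full reaction with DMSO; reagent: human ARF1(Δ1-17)-GTP substrate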
# * = called active by the depositor; . = no result given.
SMILES,UHRF1 binding,MBD2 inh,ASAP1 inh,TDP2 inh,LEDGF integ inh,ARFGAP1 inh
COc1ccc(C(CCOC(=O)Oc2ccccc2)c2cc(OC)c(OC)c(OC)c2)cc1 (centres undefined),-1.0,-1.7,.,2.6,-1.4,.
CC(C)(C)CC(C)(C)NCC(=O)Nc1c2c(nc3ccccc13)CCC2,27.3*,4.5,9.4,11.8,-0.8,3.2
N=C1CCCN1CC(=O)c1ccc(Br)cc1,22.5*,6.5,1.4,5.2,-0.4,4.6
COc1ccccc1COCC(O)CN(Cc1ccco1)Cc1ccccc1O (centres undefined),25.3*,0.7,12.8,-0.7,-0.9,6.9
C[C@H]1COc2cc(Br)ccc2S(=O)(=O)N1Cc1cn(Cc2ccc(Cl)cc2)nn1,2.5,-4.1,.,-4.5,0.1,.
CC(COc1cccc(OC(F)(F)F)c1)CN1CCC(C(O)(c2ccccc2)c2ccccc2)CC1 (centres undefined),-1.1,2.0,.,-13.1,-0.9,.
COc1cccc(/C=N/N2CCOCC2)c1O,-0.8,-0.1,-1.1,0.3,0.7,4.8
COC(=O)N/N=C1/C/C(=N\NC(=O)OC)c2ccccc21,-8.2,-10.3,13.3,50.1*,32.5*,-2.7
O=C(O)c1ccccc1NS(=O)(=O)c1ccc(NN=Cc2ccccc2F)c([N+](=O)[O-])c1,33.1*,-8.5,-2.4,2.8,-0.1,1.4
NC(=O)Cn1c(=O)n(Cc2ccco2)c(=O)c2c3c(sc21)CCCCC3,20.8*,3.8,9.6,-1.2,6.3,9.1
CS(=O)(=O)c1ccccc1C(=O)Nc1nc2ccccc2[nH]1,-1.8,-5.4,9.8,20.6,1.7,4.0
CN(CCCOC(=O)c1cccs1)C1CN(Cc2cn(Cc3ccccc3Cl)nn2)S(=O)(=O)C1 (centres undefined),4.1,0.9,.,6.3,-3.2,.
COC(=O)[C@]12C[C@H](CC(=O)N3CCCCC3)C(=O)N(Cc3cccc4ccccc34)C1=C[C@H](COCc1ccccc1)O[C@@H]2C,-4.6,-4.8,.,0.7,1.4,.
N#Cc1c(=O)c2nc(NCc3ccccc3)ncc2n2ccccc12,-11.6,-4.4,-7.4,10.4,43.7*,3.1
O=S(=O)(c1ccc2nc(N3CCN(c4ccccc4F)CC3)ccc2c1)N1CCCCC1,18.0,7.3,3.1,17.3,2.0,-17.4
CCOc1ccccc1N1CCN(C(=O)[C@@H]2CCCN2C2=NS(=O)(=O)c3ccccc32)CC1,40.4*,4.1,-8.7,4.3,-5.2,-0.7
CCCc1nc2c3ccccc3ccn2c1Cc1cccc(Cl)c1,24.4*,11.3,6.0,-2.4,-2.0,2.7
O=C(CN1CCCCC1)Nc1scc2c1c(=O)oc1ccccc12,21.0*,4.9,0.2,-4.5,0.0,8.5
Cc1cccc(N/C=C(\[N+](=O)[O-])S(=O)(=O)c2ccccc2)c1C,49.6*,-3.1,5.5,5.3,-0.5,-0.7
COc1cc(OC)nc(Oc2ccccc2C=O)n1,-5.8,-0.6,7.1,5.8,5.3,-10.4
NC(=O)N/N=C\c1cc(Br)ccc1O,-5.4,-7.5,-9.2,-0.9,-0.9,-5.7
CC(C)C[C@H](NC1(C(=O)NC2CCCCC2)CCOCC1)C(=O)NCC(c1ccccc1)c1ccccc1,2.8,-2.1,.,3.1,-7.1,.
Cn1c(N)c(-c2nc3cccnc3n2C)sc1=S,24.2*,3.8,1.3,-5.4,0.3,-5.1
COc1cc(/C=C(\C#N)C(=O)NCC2CCCO2)ccc1OCC(=O)O (centres undefined),2.3,1.3,2.0,4.3,-3.6,-2.2
COc1ccc(N2CC(C(=O)N/N=C/c3ccc(C)cc3)CC2=O)cc1 (centres undefined),23.9*,9.0,7.2,1.2,1.2,-1.2
SMILES,UHRF1 binding,MBD2 inh,ASAP1 inh,TDP2 inh,LEDGF integ inh,ARFGAP1 inh
COC(=O)CSc1nnc(-c2ccoc2C)n1-c1ccc(C)cc1,21.9*,13.0,2.6,-10.9,2.5,5.8
CCN(Cc1cc2ccccc2[nH]c1=O)S(=O)(=O)c1ccc(OC)cc1,1.7,4.2,-3.7,-10.6,-2.9,-15.9
O=C(NCCCc1ccccc1)[C@H](Cc1c[nH]c2ccccc12)NC1(C(=O)NCCc2c[nH]c3ccccc23)CCC1,0.9,-2.5,.,-5.8,6.4,.
CS(=O)(=O)N1CCN(C(=O)COc2ccc3ccccc3c2)CC1,-0.1,1.6,2.3,-17.0,4.0,2.4
C[C@@H]1CCN(C2CC2)S(=O)(=O)c2c(cccc2N2CC[C@@H](O)C2)O1,1.2,-2.5,.,-1.0,-2.5,.
Cc1ccc(S(=O)(=O)/N=C2\C=C(NS(=O)(=O)c3ccccc3)C(=O)c3ccccc32)cc1,-5.5,-21.4,1.4,17.9,16.0*,-5.7
CCCCNc1cccc2c1S(=O)(=O)N[C@H](C)CO2,22.0*,9.1,-2.3,13.0,-1.5,-0.9
O=S(=O)(c1ccc2nc(N3CCN(c4ccc(F)cc4)CC3)ccc2c1)N1CCCCC1,24.5*,12.1,1.4,-3.4,4.6,4.4
Cc1ccc(S(=O)(=O)N2CCC(C(=O)N[C@H](C(=O)N3CCN(C)CC3)C(C)C)CC2)cc1,21.6*,0.6,2.0,6.6,-1.9,-14.4
CC(=O)Nc1ccc(Sc2ccccc2C(=O)O)cn1,21.2*,12.4,7.0,13.3,1.0,1.9
COC(=O)C[C@@H]1CC[C@@H]2[C@@H](COc3ccc(NC(=O)c4ccc(F)cc4)cc3C(=O)N2C)O1,-2.1,0.0,.,6.9,-4.1,.
COCCCNC(=O)c1ccc(Cn2c(=O)c3ccccc3n(Cc3ccc([N+](=O)[O-])cc3)c2=O)cc1,-3.6,1.6,.,3.9,0.9,.
O=C(O)c1cn(-c2ccc(F)cc2)c2cc(Cl)c(F)cc2c1=O,28.2*,-0.8,-3.7,6.8,3.5,5.3
Cc1cccc(Nc2ncnc3onc(-c4cccc(Cl)c4)c23)c1C,24.2*,-1.0,-1.7,1.1,1.3,-1.6
Cn1c(=O)cc(OCCCC(=O)Nc2cc(C(F)(F)F)ccn2)c2ccccc21,-0.5,-2.8,.,-3.0,0.1,.
CCCNC(=O)c1cc2c(c(-c3cccc(-c4cc5ccccc5o4)c3)n1)[C@@H](CCO)N(C(=O)NC(C)C)C2,27.7*,-5.3,1.7,-9.0,-4.4,10.1
CCc1nc(Sc2nnnn2-c2ccccc2)c2c3c(sc2n1)CCCC3,41.8*,2.3,-10.9,-4.4,-5.3,-10.9
COc1cccc(NC(=O)c2cccnn2)c1,-1.2,-3.5,7.1,7.4,-0.5,-15.6
CCN(C1CCCCC1)S(=O)(=O)c1cc(C)ccc1OC,3.6,1.1,4.8,-4.2,-0.9,-4.6
CCCCCCCCN1C(=O)[C@@H](CC(=O)N2CCCCC2)C[C@@]2(C(=O)OC)C1=C[C@H](COCc1ccccc1)O[C@@H]2C,-2.7,-5.7,.,-4.0,-0.1,.
COc1ccc([N+](=O)[O-])cc1NC(=O)C(C)Sc1nc(C)c(C)c(C)n1 (centres undefined),61.3*,-1.2,0.6,-4.1,2.5,4.7
Cc1cc(C(=O)N/N=C/c2sccc2C)no1,22.7*,2.2,18.8,2.0,-0.1,1.1
